Series [1] can be described thus: Aqueous solubility of the compound. In kind it is physicochemical. To be noted: buffer.
In series [2] the test system is Staphylococcus aureus. In words: Antibacterial activity against Staphylococcus aureus ATCC 9144 after 48 hrs by microdilution method. It counts as functional. As to conditions: ATCC 9144, 48 h.
A short description of series [3]: Hemolytic activity in human RBC after 1 hr. It counts as ADME, cell-based. To be noted: Erythrocyte.
Series [4] is described as follows: Selectivity index, ratio of hemolytic EC50 for human RBC to MIC for Staphylococcus aureus ATCC 9144.
The test system of series [5] is Bacillus subtilis. In words: Antibacterial activity against Bacillus subtilis 168 ATCC 23857 after 48 hrs by microdilution method. In kind it is functional. As to conditions: subsp. subtilis str. 168 ATCC 23857, 48 h. (Dilution methods test growth across graded concentrations, often in twofold steps.)
Series [6] in a line: Antibacterial activity against methicillin-resistant Staphylococcus epidermidis RP62A CCUG 31568 (ATCC 35984) after 48 hrs by microdilution method. It counts as functional. The procedure, abridged: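 Broth microdilution MIC against the reference-strain panel. Compounds were supplied as HCl salts for aqueous solubility in the test medium. Precipitation in the test buffer is flagged at higher concentrations.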

For series [7], the system named is Corynebacterium glutamicum. Briefly: Antibacterial activity against Corynebacterium glutamicum ATCC 13032 after 48 hrs by microdilution method. As to conditions: ATCC 13032, 48 h. In kind it is functional.
The test system of series [8] is Pseudomonas aeruginosa. Briefly: Antibacterial activity against Pseudomonas aeruginosa PAO1 DSM 19880 (ATCC 15692) after 48 hrs by microdilution method. In kind it is functional.
The subject of series [9] is Escherichia coli. In words: Antibacterial activity against Escherichia coli ATCC 25922 after 48 hrs by microdilution method. In kind it is functional. To be noted: ATCC 25922, 48 h.
Series [10] concerns Enterococcus sp. In words: Antibacterial activity against Enterococcus sp. clinical isolate after 24 hrs by microdilution method. In kind it is functional.
Series [11] has as its system Staphylococcus aureus. Briefly: Antibacterial activity against Staphylococcus aureus clinical isolate after 24 hrs by microdilution method. It counts as functional.
Series [12] deals with Pseudomonas aeruginosa. In words: Antibacterial activity against Pseudomonas aeruginosa clinical isolate after 24 hrs by microdilution method. In kind it is functional.
Series [13] relates to Escherichia coli. In words: Antibacterial activity against Escherichia coli clinical isolate after 24 hrs by microdilution method. In kind it is functional.
The test system of series [14] is Bacillus subtilis. In words: Membranolytic activity in Bacillus subtilis 168 ATCC 23857 carrying pCSS962 plasmid measured every second for 30 secs by luciferase reporter assay. It counts as functional. To be noted: subsp. subtilis str. 168 ATCC 23857. A digest of the protocol:
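B. subtilis 168 carrying pCSS962 (luciferase-expressing) was added as a suspension already containing D-luciferin, with luminescence read in real time up to 120 s. Water served as the untreated control. Chlorhexidine was added to all samples at 30 s as a membranolytic control. Fold induction is the peak sample luminescence over the water-control maximum after chlorhexidine, from two independent experiments.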
(Reporter assays use an easily measured gene product as a stand-in for the process of interest.)

The test system of series [15] is Klebsiella pneumoniae. Briefly: Antibacterial activity against Klebsiella pneumoniae clinical isolate after 24 hrs by microdilution method. In kind it is functional.

SMILES strings stand for the structures.

As usually defined, the MIC is the least concentration at which growth counts as inhibited. The low end stands for greater potency, the high end for weaker potency. Broadly, the EC50 is the concentration that produces a half-maximal response. Lower therefore signals an effect from little substance. As to `CC(C)(C)c1cc(C(=O)NCc2ccc(C(=O)NCCNC(=N)N)cc2)cc(C(C)(C)C)c1.Cl`, the solubility entry in [1] was “Insoluble”. The MIC stood at 8 µg/mL in [2]; 8 µg/mL in [5]; 8 µg/mL in [6]; 2 µg/mL in series [7]; 16 µg/mL in [8]; 16 µg/mL in series [9]. This compound displayed an EC50 in series [3] of 52 µg/mL. Also, in series [4], the Selectivity Index was determined as 6.5.

For the compound `CC(C)(C)c1cc(C(=O)Nc2ccc(C(=O)NCCNC(=N)N)cc2)cc(C(C)(C)C)c1.Cl`, the minimal inhibitory concentration (MIC) in series [2] was 4 µg/mL; in series [10], 8 µg/mL; in series [11], 4 µg/mL; in [12], > 64 µg/mL; in series [5], 4 µg/mL; in series [13], 8 µg/mL. Moreover, the MIC turned out to be 4 µg/mL in series [6]; 16 µg/mL in series [15]; 2 µg/mL in series [7]; 16 µg/mL in [8]; 8 µg/mL in series [9]. Besides, a half-maximal effect in series [3] (EC50) was put at 38 µg/mL. In addition, in series [4], the Selectivity Index worked out at 9.5. Besides, the Activity result in series [14] was “Dose-dependent effect”.

The values above are taken from ChEMBL document CHEMBL3862007, “Synthesis and antimicrobial activity of small cationic amphipathic aminobenzamide marine natural product mimics and evaluation of relevance against clinical isolates including ESBL-CARBA producing multi-resistant bacteria” (Bioorg Med Chem, 2016).
